Test system: U2OS
Test: Multiplex assay against U2OS
Format: toxicity, cell-based
Details: human
Summary of the method: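 Hoechst33342, BioTracker Green Microtubule Cytoskeleton Dye, MitoTracker Red and Annexin V Alexa Fluor 680 were added to live cells at seeding, and imaging on a CQ1 microscope at 37°C and 5% CO2 followed compound addition. Gating by CellPathfinder machine learning separated cells into Hoechst high-intensity objects or normal cells, then normal cells into healthy, pyknosed or fragmented nuclei, then pyknosed cells into mitotic or apoptotic. Per cents of healthy-nucleus cells are reported for the tubulin, mitochondrial-mass and membrane-permeability phenotypes.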

[1] = 12 h, 1 µM, compound concentration 1 uM, replicate 1
[2] = 12 h, 1 µM, compound concentration 1 uM, replicate 2
[3] = 12 h, 10 µM, compound concentration 10 uM, replicate 1
[4] = 12 h, 10 µM, compound concentration 10 uM, replicate 2
[5] = 24 h, 1 µM, compound concentration 1 uM, replicate 1
[6] = 24 h, 1 µM, compound concentration 1 uM, replicate 2
[7] = 24 h, 10 µM, compound concentration 10 uM, replicate 1
[8] = 24 h, 10 µM, compound concentration 10 uM, replicate 2
[9] = 48 h, 1 µM, compound concentration 1 uM, replicate 1
[10] = 48 h, 1 µM, compound concentration 1 uM, replicate 2
[11] = 48 h, 10 µM, compound concentration 10 uM, replicate 1
[12] = 48 h, 10 µM, compound concentration 10 uM, replicate 2

What does the source list for COc1cc(OC2CCN(C(C)=O)CC2)ccc1C(=O)N1CCC(N2C(=O)OCc3ccccc32)CC1?
Population Apoptotic (%) [1]: 50%; Population Fragmented Nuclei (%) [1]: 22%; Population Healthy Nuclei (%) [1]: 67%; Population Hoechst High Intensity Objects (%) [1]: 0%; Population Membrane Permeable-Phenotype (%) [1]: 5%; Population Mitochondria Different-Phenotype (%) [1]: 3%; Population Mitotic Cells (%) [1]: 50%; Population Normal (%) [1]: 99%; Population Pyknosed Nuclei (%) [1]: 9%; Population Tubulin-Different-Phenotype (%) [1]: 3%; Total Cell Count [1]: 233; Population Apoptotic (%) [2]: 66%; Population Fragmented Nuclei (%) [2]: 20%; Population Healthy Nuclei (%) [2]: 69%; Population Membrane Permeable-Phenotype (%) [2]: 11%; Population Mitochondria Different-Phenotype (%) [2]: 7%; Population Mitotic Cells (%) [2]: 33%; Population Tubulin-Different-Phenotype (%) [2]: 8%; Total Cell Count [2]: 130; Population Apoptotic (%) [3]: 72%; Population Fragmented Nuclei (%) [3]: 23%; Population Healthy Nuclei (%) [3]: 62%; Population Hoechst High Intensity Objects (%) [3]: 6%; Population Membrane Permeable-Phenotype (%) [3]: 18%; Population Mitochondria Different-Phenotype (%) [3]: 6%; Population Mitotic Cells (%) [3]: 27%; Population Normal (%) [3]: 93%; Population Pyknosed Nuclei (%) [3]: 13%; Population Tubulin-Different-Phenotype (%) [3]: 12%; Total Cell Count [3]: 228; Population Apoptotic (%) [4]: 87%; Population Fragmented Nuclei (%) [4]: 13%; Population Healthy Nuclei (%) [4]: 77%; Population Hoechst High Intensity Objects (%) [4]: 1%; Population Membrane Permeable-Phenotype (%) [4]: 21%; Population Mitochondria Different-Phenotype (%) [4]: 10%; Population Mitotic Cells (%) [4]: 12%; Population Normal (%) [4]: 98%; Population Pyknosed Nuclei (%) [4]: 9%; Population Tubulin-Different-Phenotype (%) [4]: 13%; Total Cell Count [4]: 85; Population Apoptotic (%) [5]: 82%; Population Fragmented Nuclei (%) [5]: 20%; Population Healthy Nuclei (%) [5]: 71%; Population Hoechst High Intensity Objects (%) [5]: 1%; Population Membrane Permeable-Phenotype (%) [5]: 3%; Population Mitochondria Different-Phenotype (%) [5]: 2%; Population Mitotic Cells (%) [5]: 17%; Population Normal (%) [5]: 98%; Population Pyknosed Nuclei (%) [5]: 8%; Population Tubulin-Different-Phenotype (%) [5]: 2%; Total Cell Count [5]: 288; Population Apoptotic (%) [6]: 76%; Population Fragmented Nuclei (%) [6]: 22%; Population Healthy Nuclei (%) [6]: 68%; Population Membrane Permeable-Phenotype (%) [6]: 7%; Population Mitochondria Different-Phenotype (%) [6]: 5%; Population Mitotic Cells (%) [6]: 23%; Population Tubulin-Different-Phenotype (%) [6]: 3%; Total Cell Count [6]: 163; Population Apoptotic (%) [7]: 81%; Population Fragmented Nuclei (%) [7]: 21%; Population Healthy Nuclei (%) [7]: 60%; Population Hoechst High Intensity Objects (%) [7]: 5%; Population Membrane Permeable-Phenotype (%) [7]: 9%; Population Mitochondria Different-Phenotype (%) [7]: 9%; Population Mitotic Cells (%) [7]: 18%; Population Normal (%) [7]: 94%; Population Pyknosed Nuclei (%) [7]: 18%; Population Tubulin-Different-Phenotype (%) [7]: 4%; Total Cell Count [7]: 250; Population Apoptotic (%) [8]: 71%; Population Fragmented Nuclei (%) [8]: 12%; Population Healthy Nuclei (%) [8]: 80%; Population Hoechst High Intensity Objects (%) [8]: 2%; Population Membrane Permeable-Phenotype (%) [8]: 10%; Population Mitochondria Different-Phenotype (%) [8]: 3%; Population Mitotic Cells (%) [8]: 28%; Population Normal (%) [8]: 97%; Population Pyknosed Nuclei (%) [8]: 7%; Population Tubulin-Different-Phenotype (%) [8]: 6%; Total Cell Count [8]: 99; Population Apoptotic (%) [9]: 80%; Population Fragmented Nuclei (%) [9]: 17%; Population Healthy Nuclei (%) [9]: 77%; Population Hoechst High Intensity Objects (%) [9]: 3%; Population Membrane Permeable-Phenotype (%) [9]: 3%; Population Mitochondria Different-Phenotype (%) [9]: 1%; Population Mitotic Cells (%) [9]: 19%; Population Normal (%) [9]: 96%; Population Pyknosed Nuclei (%) [9]: 5%; Population Tubulin-Different-Phenotype (%) [9]: 2%; Total Cell Count [9]: 388; Population Apoptotic (%) [10]: 65%; Population Fragmented Nuclei (%) [10]: 23%; Population Healthy Nuclei (%) [10]: 66%; Population Membrane Permeable-Phenotype (%) [10]: 10%; Population Mitochondria Different-Phenotype (%) [10]: 5%; Population Mitotic Cells (%) [10]: 35%; Population Pyknosed Nuclei (%) [10]: 9%; Population Tubulin-Different-Phenotype (%) [10]: 4%; Total Cell Count [10]: 213; Population Apoptotic (%) [11]: 81%; Population Fragmented Nuclei (%) [11]: 19%; Population Healthy Nuclei (%) [11]: 66%; Population Hoechst High Intensity Objects (%) [11]: 5%; Population Membrane Permeable-Phenotype (%) [11]: 5%; Population Mitochondria Different-Phenotype (%) [11]: 4%; Population Mitotic Cells (%) [11]: 18%; Population Normal (%) [11]: 95%; Population Pyknosed Nuclei (%) [11]: 14%; Population Tubulin-Different-Phenotype (%) [11]: 3%; Total Cell Count [11]: 320; Population Apoptotic (%) [12]: 100%; Population Fragmented Nuclei (%) [12]: 17%; Population Healthy Nuclei (%) [12]: 78%; Population Hoechst High Intensity Objects (%) [12]: 1%; Population Membrane Permeable-Phenotype (%) [12]: 14%; Population Mitochondria Different-Phenotype (%) [12]: 6%; Population Mitotic Cells (%) [12]: 0%; Population Normal (%) [12]: 98%; Population Pyknosed Nuclei (%) [12]: 3%; Population Tubulin-Different-Phenotype (%) [12]: 8%; Total Cell Count [12]: 130

Which results are given for Cn1cc(C(=O)OCC2CCN(CCNS(C)(=O)=O)CC2)c2ccccc21?
Population Apoptotic (%) [1]: 73%; Population Fragmented Nuclei (%) [1]: 27%; Population Healthy Nuclei (%) [1]: 63%; Population Hoechst High Intensity Objects (%) [1]: 3%; Population Membrane Permeable-Phenotype (%) [1]: 7%; Population Mitochondria Different-Phenotype (%) [1]: 4%; Population Mitotic Cells (%) [1]: 26%; Population Normal (%) [1]: 96%; Population Pyknosed Nuclei (%) [1]: 8%; Population Tubulin-Different-Phenotype (%) [1]: 5%; Total Cell Count [1]: 226; Population Apoptotic (%) [2]: 77%; Population Fragmented Nuclei (%) [2]: 20%; Population Healthy Nuclei (%) [2]: 71%; Population Hoechst High Intensity Objects (%) [2]: 0%; Population Membrane Permeable-Phenotype (%) [2]: 13%; Population Mitochondria Different-Phenotype (%) [2]: 5%; Population Mitotic Cells (%) [2]: 22%; Population Normal (%) [2]: 100%; Population Tubulin-Different-Phenotype (%) [2]: 6%; Total Cell Count [2]: 110; Population Apoptotic (%) [3]: 53%; Population Fragmented Nuclei (%) [3]: 36%; Population Healthy Nuclei (%) [3]: 58%; Population Hoechst High Intensity Objects (%) [3]: 0%; Population Membrane Permeable-Phenotype (%) [3]: 10%; Population Mitochondria Different-Phenotype (%) [3]: 5%; Population Mitotic Cells (%) [3]: 46%; Population Normal (%) [3]: 99%; Population Pyknosed Nuclei (%) [3]: 5%; Population Tubulin-Different-Phenotype (%) [3]: 5%; Total Cell Count [3]: 252; Population Apoptotic (%) [4]: 57%; Population Fragmented Nuclei (%) [4]: 18%; Population Healthy Nuclei (%) [4]: 76%; Population Hoechst High Intensity Objects (%) [4]: 1%; Population Membrane Permeable-Phenotype (%) [4]: 17%; Population Mitochondria Different-Phenotype (%) [4]: 13%; Population Mitotic Cells (%) [4]: 42%; Population Normal (%) [4]: 98%; Population Tubulin-Different-Phenotype (%) [4]: 9%; Total Cell Count [4]: 137; Population Apoptotic (%) [5]: 95%; Population Fragmented Nuclei (%) [5]: 26%; Population Healthy Nuclei (%) [5]: 65%; Population Hoechst High Intensity Objects (%) [5]: 2%; Population Membrane Permeable-Phenotype (%) [5]: 4%; Population Mitochondria Different-Phenotype (%) [5]: 2%; Population Mitotic Cells (%) [5]: 4%; Population Normal (%) [5]: 97%; Population Pyknosed Nuclei (%) [5]: 8%; Population Tubulin-Different-Phenotype (%) [5]: 3%; Total Cell Count [5]: 263; Population Apoptotic (%) [6]: 100%; Population Fragmented Nuclei (%) [6]: 17%; Population Healthy Nuclei (%) [6]: 78%; Population Hoechst High Intensity Objects (%) [6]: 0%; Population Membrane Permeable-Phenotype (%) [6]: 10%; Population Mitochondria Different-Phenotype (%) [6]: 5%; Population Mitotic Cells (%) [6]: 0%; Population Normal (%) [6]: 100%; Population Pyknosed Nuclei (%) [6]: 4%; Population Tubulin-Different-Phenotype (%) [6]: 6%; Total Cell Count [6]: 144; Population Apoptotic (%) [7]: 92%; Population Fragmented Nuclei (%) [7]: 33%; Population Healthy Nuclei (%) [7]: 61%; Population Hoechst High Intensity Objects (%) [7]: 2%; Population Membrane Permeable-Phenotype (%) [7]: 11%; Population Mitochondria Different-Phenotype (%) [7]: 5%; Population Mitotic Cells (%) [7]: 7%; Population Normal (%) [7]: 97%; Population Pyknosed Nuclei (%) [7]: 4%; Population Tubulin-Different-Phenotype (%) [7]: 4%; Total Cell Count [7]: 281; Population Apoptotic (%) [8]: 64%; Population Fragmented Nuclei (%) [8]: 16%; Population Healthy Nuclei (%) [8]: 73%; Population Hoechst High Intensity Objects (%) [8]: 1%; Population Membrane Permeable-Phenotype (%) [8]: 12%; Population Mitochondria Different-Phenotype (%) [8]: 8%; Population Mitotic Cells (%) [8]: 35%; Population Normal (%) [8]: 98%; Population Pyknosed Nuclei (%) [8]: 9%; Population Tubulin-Different-Phenotype (%) [8]: 8%; Total Cell Count [8]: 150; Population Apoptotic (%) [9]: 91%; Population Fragmented Nuclei (%) [9]: 20%; Population Healthy Nuclei (%) [9]: 69%; Population Hoechst High Intensity Objects (%) [9]: 1%; Population Membrane Permeable-Phenotype (%) [9]: 8%; Population Mitochondria Different-Phenotype (%) [9]: 3%; Population Mitotic Cells (%) [9]: 8%; Population Normal (%) [9]: 98%; Population Pyknosed Nuclei (%) [9]: 9%; Population Tubulin-Different-Phenotype (%) [9]: 5%; Total Cell Count [9]: 372; Population Apoptotic (%) [10]: 57%; Population Fragmented Nuclei (%) [10]: 13%; Population Healthy Nuclei (%) [10]: 75%; Population Hoechst High Intensity Objects (%) [10]: 2%; Population Membrane Permeable-Phenotype (%) [10]: 6%; Population Mitochondria Different-Phenotype (%) [10]: 5%; Population Mitotic Cells (%) [10]: 42%; Population Normal (%) [10]: 97%; Population Pyknosed Nuclei (%) [10]: 10%; Population Tubulin-Different-Phenotype (%) [10]: 4%; Total Cell Count [10]: 182; Population Apoptotic (%) [11]: 88%; Population Fragmented Nuclei (%) [11]: 30%; Population Healthy Nuclei (%) [11]: 58%; Population Hoechst High Intensity Objects (%) [11]: 1%; Population Membrane Permeable-Phenotype (%) [11]: 9%; Population Mitochondria Different-Phenotype (%) [11]: 4%; Population Mitotic Cells (%) [11]: 11%; Population Normal (%) [11]: 98%; Population Pyknosed Nuclei (%) [11]: 10%; Population Tubulin-Different-Phenotype (%) [11]: 7%; Total Cell Count [11]: 341; Population Apoptotic (%) [12]: 75%; Population Fragmented Nuclei (%) [12]: 9%; Population Healthy Nuclei (%) [12]: 79%; Population Hoechst High Intensity Objects (%) [12]: 3%; Population Membrane Permeable-Phenotype (%) [12]: 13%; Population Mitochondria Different-Phenotype (%) [12]: 6%; Population Mitotic Cells (%) [12]: 25%; Population Normal (%) [12]: 97%; Population Tubulin-Different-Phenotype (%) [12]: 5%; Total Cell Count [12]: 200
